Screening data deposited in PubChem BioAssay by Broad Institute.
PDI inh = inhibitors of human PDI, primary screen, biochemical, turbidity, single point, plate reader; PDI insulin aggregation turbidity, A650, 90 min; inhibition, % at 10 µM; 350,000 compounds, 0.052% hits;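 active = mean inhibition across replicates of 30% or more, whatever share of single replicates reach that level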
ERAP1 inh = human ERAP1 aminopeptidase inhibitors, primary screen, biochemical, single point, plate reader; Endoplasmic reticulum aminopeptidase 1 (Homo sapiens), Q9NZ08; recombinant ERAP1, Leu-AMC fluorescence, 60 min; inhibition, % at 10.7 µM; 340,000 compounds, 0.15% hits; AID 652197, 2013;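 active = mean replicate inhibition of at least 30%, or all replicates individually reaching that 30% level; inactive = mean below 30% and not every replicate reaching it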
FGF22 binding = binders of human FGF22 protein, primary screen, FGF22 synaptogenesis inhibitor project, biophysical, thermal shift, single point; Fibroblast growth factor 22 (Homo sapiens), Q9HCT0; recombinant FGF22 thermal shift, SYPRO orange fluorescence; percent of sucrose octasulfate shift, DMSO zero; activity (Tm shift, normalised), % at 9.99 µM; 340,000 compounds, 1.5% hits;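 active = mean Tm shift, scaled 0 neutral to 100 positive control, at about 1.3% or above, every replicate too, limit read from the data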
Target sequence (Q9HCT0 whole entry, looked up): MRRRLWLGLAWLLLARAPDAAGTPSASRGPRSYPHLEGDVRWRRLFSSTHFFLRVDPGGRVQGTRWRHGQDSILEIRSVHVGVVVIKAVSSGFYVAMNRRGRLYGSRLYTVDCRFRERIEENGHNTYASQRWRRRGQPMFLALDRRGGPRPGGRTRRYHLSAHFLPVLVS
S100A4 MyoIIA = inhibitors of S100A4-myosin IIA peptide binding, primary screen, biochemical, fluorescence polarization, TAMRA-MyoIIA peptide. 360,000 compounds, 0.14% hits. inhibition, % at 10.7 µM. AID 652163, 2013;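 active = mean inhibition of at least 70% across replicates, with every replicate also reaching that level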
Target sequence (P26447 whole entry, looked up): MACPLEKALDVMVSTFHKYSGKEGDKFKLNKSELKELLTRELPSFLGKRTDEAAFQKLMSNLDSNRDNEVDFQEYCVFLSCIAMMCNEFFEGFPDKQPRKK
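Material: human S100A4 monomer with TAMRA-labelled myosin IIA peptide; buffer or medium: HEPES pH 7.2 with CaCl2, KCl, NaCl, DTT, Triton; compound dosing: one concentration per compound; schedule: 5 min incubation before reading; benchmarks: neutral control DMSO, positive control TFP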
ERp5 block = inhibitors of ERp5-driven insulin aggregation, primary screen, biochemical, turbidity, absorbance 650 nm, single point; 90 min; 350,000 compounds, 0.05% hits; Protein disulfide-isomerase A6 (Homo sapiens), Q15084; inhibition, % at 9.99 µM;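 active = mean replicate inhibition above about 25%, with every replicate also reaching it, limit read from the data, passing the limit was not always enough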
Numbers stand for hits; ! = not confirmed by another sample. The entries come from a sample that favours hits as a whole.

C[C@H]1CN([C@@H](C)CO)C(=O)CCCn2nncc2CO[C@H]1CN(C)S(=O)(=O)c1ccc2c(c1)OCCCO2 was read as PDI inh inactive, ERAP1 inh inactive, FGF22 binding inactive, S100A4 MyoIIA 117! and ERp5 block inactive.
Screening C[C@@H]1CN([C@H](C)CO)S(=O)(=O)c2ccc(-c3ccccc3)cc2O[C@@H]1CN(C)Cc1cccc(F)c1 returned ERAP1 inh inactive, FGF22 binding inactive, S100A4 MyoIIA inactive and ERp5 block inactive.
CN(NC(=O)c1ccco1)c1nc2ccccc2nc1C(F)(F)F was read as PDI inh inactive, ERAP1 inh inactive, FGF22 binding 43, S100A4 MyoIIA inactive and ERp5 block inactive.
For CC=Cc1ccc2n(c1=O)C[C@H]1[C@H](CO)[C@@H](C(=O)N[C@@H](C)c3ccccc3)[C@@H]2N1Cc1ccncc1 (mixture of isomers) the results were ERAP1 inh inactive, FGF22 binding 16, S100A4 MyoIIA inconclusive and ERp5 block inactive.
C=CCn1c(SCC(=O)Nc2nnc(C)s2)nnc1C1CC1 was read as PDI inh inactive, ERAP1 inh inactive, FGF22 binding inactive, S100A4 MyoIIA inactive and ERp5 block inactive.
O=C(O)C1Cc2[nH]cnc2C(c2ccc(F)cc2)N1 (configuration not stated) was read as PDI inh inactive, ERAP1 inh inactive, FGF22 binding 43.1, S100A4 MyoIIA inactive and ERp5 block inactive.
For O=C(C[C@H]1C[C@@H]2c3cc(NC(=O)Nc4ccc(C(F)(F)F)cc4)ccc3O[C@@H]2[C@H](CO)O1)NCc1ccc(Cl)cc1 the results were ERAP1 inh inactive, FGF22 binding inactive, S100A4 MyoIIA inactive and ERp5 block inactive.
For O=C(c1ccccc1F)N1CC(=O)N2[C@H](CO)[C@H](c3ccc(C#Cc4ccccc4)cc3)[C@H]2C1 the results were ERAP1 inh inactive, S100A4 MyoIIA inactive and ERp5 block inactive.
COc1ccc(NC(=O)CSc2n[nH]c(-c3ccncc3)n2)c([N+](=O)[O-])c1 was read as PDI inh inactive, ERAP1 inh inactive, FGF22 binding inactive, S100A4 MyoIIA inactive and ERp5 block inactive.
Cc1ccc(C)c(NC(=O)CCC(=O)N/N=C/c2ccc3c(c2)OCO3)c1 was read as PDI inh inactive, ERAP1 inh inactive, FGF22 binding 43.4, S100A4 MyoIIA inactive and ERp5 block inactive.
Screening Nc1[nH]c(C(=O)c2ccccc2)c(-c2ccccc2Br)c1C(=O)NCCc1c[nH]c2ccccc12 returned ERAP1 inh inactive, FGF22 binding inactive, S100A4 MyoIIA inactive and ERp5 block inactive.
For CCC1(CC)NC(=O)N(CC(=O)OC(C)C(=O)Nc2ccc(NC(C)=O)cc2)C1=O (configuration not stated) the results were PDI inh inactive, ERAP1 inh inactive, FGF22 binding inactive, S100A4 MyoIIA inactive and ERp5 block 28.2.
COc1ccc(NC(=O)N(C)C[C@H]2Oc3ccc(N(C)C)cc3C(=O)N([C@@H](C)CO)C[C@@H]2C)cc1 was read as ERAP1 inh inactive, S100A4 MyoIIA 103 and ERp5 block inactive.
COc1ccc(S(=O)(=O)Nc2cccc3c2O[C@@H](CN(C)S(=O)(=O)c2ccc(C)cc2)[C@@H](C)CN([C@@H](C)CO)C3=O)cc1 was read as FGF22 binding inactive.
Cn1cc(CN(CCO)Cc2cccs2)c(-c2ccccc2F)n1 was read as PDI inh inactive, ERAP1 inh inactive, FGF22 binding 43, S100A4 MyoIIA inactive and ERp5 block inactive.
For COc1ccc(-c2sc3cc(OC)ccc3c2-c2ccc(OCCN3CCOCC3)cc2)cc1 the results were PDI inh inactive, ERAP1 inh inactive, FGF22 binding inactive, S100A4 MyoIIA inactive and ERp5 block inactive.
O=C(c1cc([N+](=O)[O-])ccc1N1CCOCC1)N1CCCCC1 was read as PDI inh inactive, ERAP1 inh inactive, FGF22 binding inactive, S100A4 MyoIIA inactive and ERp5 block inactive.
CN(c1ccc(OCC(=O)NCc2cccnc2)cc1)S(=O)(=O)c1ccc(Cl)cc1 was read as PDI inh inactive, ERAP1 inh inactive, FGF22 binding 43.0, S100A4 MyoIIA inactive and ERp5 block inactive.
Screening CC(C)Oc1cccc(C(=O)N/N=C/c2ccoc2)c1 returned PDI inh inactive, ERAP1 inh inactive, FGF22 binding inactive, S100A4 MyoIIA inactive and ERp5 block inactive.
`O=C(C1CCC1)N1C[C@H]2[C@@H](c3ccccc31)[C@H](CO)N2C(=O)Cc1ccccn1` gave ERAP1 inh inactive, FGF22 binding inactive, S100A4 MyoIIA inactive and ERp5 block inactive.
